Data published in ChEMBL document CHEMBL5033998, “Discovery of DDO-2213 as a Potent and Orally Bioavailable Inhibitor of the WDR5-Mixed Lineage Leukemia 1 Protein-Protein Interaction for the Treatment of MLL Fusion Leukemia” (J Med Chem, 2021).

Columns and labels:
[1] = biological target: Histone-lysine N-methyltransferase 2A/WDR5 (Homo sapiens, UniProt P61964); test: Inhibition of MLL1-WDR5 (unknown origin) protein-protein interaction using Thr-FAM as probe by fluorescence polarization competition assay
How it was run: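 Competitive FP with WDR5 and 10mer-Thr-FAM probe in 100 mM KH2PO4, 25 mM KCl, 0.01% Triton X-100, pH 6.5; read at λex 485 ± 25 nm, λem 535 ± 25 nm. IC50 from three independent replicates ± SD.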

[2] = biological target: Histone-lysine N-methyltransferase 2A/WDR5 (Homo sapiens) (UniProt P61964+Q03164); test: Inhibition of MLL1-WDR5 (unknown origin) protein-protein interaction at 100 uM by competitive fluorescence polarization assay
[3] = Permeability of compound at pH 7.4 incubated for 4 hrs by PAMPA assay; type: ADME; settings: read-out: permeability
How it was run: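 Double-sink PAMPA: compound diluted in pH 7.4 donor buffer, permeation through artificial membrane to acceptor over 4 h at 25 °C; donor and acceptor read by UV; mean ± SD of three independent experiments.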

MV4-11 = test: Antiproliferative activity against human MV4-11 cells assessed as cell viability incubated for 72 hrs by CCK8 assay; type: functional, cell-based; settings: MV4-11, 72 h
How it was run: (§1)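 Cells seeded at 3000–6000 per well, exposed to inhibitor at several concentrations for 72 h; viability read with CCK8 kit. MV4-11 and K562 grown in modified IMDM + 10% FBS, pen/strep; MOLM-13 in RPMI-1640 + 10% FBS; HUVEC in modified DMEM + 10% FBS; 37 °C, 5% CO2. IC50 as mean ± SD of three independent experiments.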

MOLM-13 = test: Antiproliferative activity against human MOLM-13 cells assessed as cell viability incubated for 72 hrs by CCK8 assay; type: functional, cell-based; settings: MOLM-13, 72 h; how it was run: as §1
K562 = test: Antiproliferative activity against human K562 cells assessed as cell viability incubated for 72 hrs by CCK8 assay; type: functional, cell-based; settings: K562, 72 h; how it was run: as §1
HUVEC = test: Antiproliferative activity against human HUVEC cells assessed as cell viability incubated for 72 hrs by CCK8 assay; type: cell-based; how it was run: as §1

| Structure (SMILES) | IC50 [1] | further results |
| --- | --- | --- |
| Cc1nc(Cl)cc(Nc2cc([N+](=O)[O-])ccc2N2CCN(C)CC2)n1 | > 50 µM | – |
| CN1CCN(c2ccc([N+](=O)[O-])cc2Nc2cc(N3CCCC3)ncn2)CC1 | > 50 µM | – |
| CN1CCN(c2ccc([N+](=O)[O-])cc2Nc2ncnc(Cl)c2[N+](=O)[O-])CC1 | > 50 µM | – |
| CN1CCN(c2ccc([N+](=O)[O-])cc2Nc2cc(N(C)C)ncn2)CC1 | > 50 µM | – |
| CN1CCN(c2ccc([N+](=O)[O-])cc2Nc2ncnc3ccccc23)CC1 | – | inhibition [2]: 35.8% |
| Nc1c(Cl)ncnc1Nc1cc([N+](=O)[O-])ccc1N1CCN(c2ccccc2)CC1 | > 50 µM | – |
| CN1CCN(c2ccc(-c3ccc(NC(=O)CC4CCOCC4)cc3)c(F)c2Nc2ncnc(Cl)c2N)CC1 | 85 µM | – |
| CN1CCC(C(=O)Nc2ccc(-c3ccc(N4CCN(C)CC4)c(Nc4ncnc(Cl)c4N)c3F)cc2)CC1 | 105 µM | – |
| CN1CCN(c2ccc([N+](=O)[O-])cc2Nc2ncccn2)CC1 | > 50 µM | – |
| CN1CCN(c2ccc([N+](=O)[O-])cc2Nc2cc(N3CCC3)ncn2)CC1 | > 50 µM | – |
| Nc1c(Cl)ncnc1Nc1cc([N+](=O)[O-])ccc1N1CCNCC1 | 45.1 µM | – |
| Nc1c(Cl)ncnc1Nc1cc([N+](=O)[O-])ccc1N1CCN(CCO)CC1 | > 50 µM | – |
| CCN1CCN(c2ccc([N+](=O)[O-])cc2Nc2ncnc(Cl)c2N)CC1 | 38.1 µM | – |
| CN1CCN(c2ccc(-c3ccc(NC(=O)C4CCOCC4)cc3)c(F)c2Nc2ncnc(Cl)c2N)CC1 | 176 µM | – |
| CN1CCN(c2ccc([N+](=O)[O-])cc2Nc2ncncc2N)CC1 | > 50 µM | – |
| CN1CCN(c2ccc([N+](=O)[O-])cc2Nc2cc(Cl)nc(N)n2)CC1 | 20.4 µM | – |
| Nc1c(Cl)ncnc1Nc1cc([N+](=O)[O-])ccc1N1CCN(C2CC2)CC1 | > 50 µM | – |
| Nc1c(Cl)ncnc1Nc1cc([N+](=O)[O-])ccc1N1CCOCC1 | > 50 µM | – |
| Cc1nc(Cl)c(N)c(Nc2cc([N+](=O)[O-])ccc2N2CCN(C)CC2)n1 | 12.1 µM | – |
| Cc1c(Cl)ncnc1Nc1cc([N+](=O)[O-])ccc1N1CCN(C)CC1 | > 50 µM | – |
| CN1CCN(c2ccc([N+](=O)[O-])cc2Nc2ncccc2N)CC1 | > 50 µM | – |
| CN1CCN(c2ccc([N+](=O)[O-])cc2Nc2nccc(N)n2)CC1 | > 50 µM | – |

Further lines, with some results ahead:

| IC50 [1] | Structure (SMILES) | further results |
| --- | --- | --- |
| 0.16 µM | CN1CCN(c2ccc(-c3ccc(C(=O)N4CCC(C)(O)CC4)cc3)cc2Nc2ncnc(Cl)c2N)CC1 | – |
| 0.67 µM | Cc1c(-c2ccc(C(=O)N(C)C)cc2)ccc(N2CCN(C)CC2)c1Nc1ncnc(Cl)c1N | – |
| 0.18 µM | CN1CCN(c2ccc(-c3ccc(C(=O)NCCN4CCOCC4)cc3)cc2Nc2ncnc(Cl)c2N)CC1 | – |
| 0.22 µM | CN1CCN(C(=O)c2ccc(-c3ccc(N4CCN(C)CC4)c(Nc4ncnc(Cl)c4N)c3)cc2)CC1 | – |
| 0.19 µM | CN1CCN(c2ccc(-c3ccc(C(=O)N4CCOCC4)cc3)cc2Nc2ncnc(Cl)c2N)CC1 | – |
| 36 µM | CN1CCN(c2cc(F)c(-c3ccc(C(=O)N4CCOCC4)cc3)cc2Nc2ncnc(Cl)c2N)CC1 | Papp at 4 h [3]: 13.7 ×10⁻⁶ cm/s; IC50 (MV4-11): 19.6 µM; IC50 (MOLM-13): 16.5 µM; IC50 (K562): 88.7 µM; IC50 (HUVEC): > 100 µM |
| 0.16 µM | CN1CCN(c2ccc(-c3ccc(C(=O)NCCCN4CCOCC4)cc3)cc2Nc2ncnc(Cl)c2N)CC1 | – |
| 0.42 µM | CN1CCN(c2ccc(-c3ccc(C(=O)NC4CCOCC4)cc3)cc2Nc2ncnc(Cl)c2N)CC1 | – |
| 33 µM | CN1CCN(c2cc(F)c(-c3ccc(C(=O)N4CCC(O)CC4)cc3)cc2Nc2ncnc(Cl)c2N)CC1 | – |
| 0.11 µM | CN1CCN(c2ccc(-c3ccc(C(=O)N4CCC(O)CC4)cc3)cc2Nc2ncnc(Cl)c2N)CC1 | – |
| 0.23 µM | CN1CCC(NC(=O)c2ccc(-c3ccc(N4CCN(C)CC4)c(Nc4ncnc(Cl)c4N)c3)cc2)CC1 | – |
| 117 µM | CN1CCN(c2ccc(-c3ccc(C(=O)N4CCOCC4)cc3)c(F)c2Nc2ncnc(Cl)c2N)CC1 | – |
| 74 µM | CN1CCN(c2cc(F)c(-c3ccc(C(=O)NCCN4CCOCC4)cc3)cc2Nc2ncnc(Cl)c2N)CC1 | Papp at 4 h [3]: 10.5 ×10⁻⁶ cm/s; IC50 (MV4-11): 27.7 µM; IC50 (MOLM-13): 23.1 µM; IC50 (K562): > 100 µM; IC50 (HUVEC): > 100 µM |
| 69 µM | CN1CCN(c2ccc(-c3ccc(C(=O)NCCCN4CCOCC4)cc3)c(F)c2Nc2ncnc(Cl)c2N)CC1 | – |
| 465 µM | Cc1cc(N2CCN(C)CC2)c(Nc2ncnc(Cl)c2N)cc1-c1ccc(C(=O)NCCCN2CCOCC2)cc1 | – |
| 112 µM | CCN1CCN(C(=O)c2ccc(-c3ccc(N4CCN(C)CC4)c(Nc4ncnc(Cl)c4N)c3F)cc2)CC1 | – |
| 0.021 µM | CN1CCN(c2cc(F)c(-c3ccc(C(=O)NCCCN4CCOCC4)cc3)cc2Nc2ncnc(Cl)c2N)CC1 | Papp at 4 h [3]: 9.14 ×10⁻⁶ cm/s; IC50 (MV4-11): 25.6 µM; IC50 (MOLM-13): 17.3 µM; IC50 (K562): 70.1 µM; IC50 (HUVEC): > 100 µM |
| 240 µM | CN1CCN(c2ccc(-c3ccc(C(=O)N(C)C)cc3)c(F)c2Nc2ncnc(Cl)c2N)CC1 | – |
| 102 µM | CN1CCN(c2ccc(-c3ccc(C(=O)NCCN4CCOCC4)cc3)c(F)c2Nc2ncnc(Cl)c2N)CC1 | – |
| 36 µM | CN1CCN(c2cc(F)c(-c3ccc(C(=O)NCC4CCOCC4)cc3)cc2Nc2ncnc(Cl)c2N)CC1 | Papp at 4 h [3]: 16.9 ×10⁻⁶ cm/s; IC50 (MV4-11): 15.7 µM; IC50 (MOLM-13): 12.3 µM; IC50 (K562): 81.7 µM; IC50 (HUVEC): > 100 µM |
